STAT1 act: STAT1 signaling activation; NIH 3T3 STAT1-luciferase reporter, IFN-gamma, luminescence; 100% = IFN-gamma alone, no compound; activation (% of control), % at 5.5 µM; 200,000 tested, 2.6% active; AID 932;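 active means activation above the screen-wide mean activation plus 3 SD, cut at about 130% in these data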;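 further: raw ratio to IFN-gamma control signal so 100% means no change and 0% no light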
STAT1 blocker: reduces IFN-gamma driven STAT1 reporter signal. inhibition, % at 5.5 µM. AID 920. NIH 3T3 STAT1-luciferase reporter, luminescence. 200,000 tested, 0.35% active;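 active means inhibition above a set limit, the mean inhibition across all tested compounds plus 3 SD, cut at about 34% in these data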;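 further: 0% = IFN-gamma with DMSO and 100% = IFN-gamma with 300 µM nifuroxazide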
STAT3 act: STAT3 signaling activation; U3A cells, IL-6 STAT3-luciferase reporter, luminescence; 100% = signal with IL-6 EC80 alone; activation (% of control), % at 5.6 µM; 190,000 tested, 0.91% active; AID 871;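 active means activation above the screen-wide mean of compound activation plus 3 SD, cut at about 130% in these data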;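 further: 0% = background luminescence of wells with medium and substrate only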
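Test system: STAT3-luciferase reporter U3A cells; Detection: reporter luminescence signal; Times: 1 h compound pre-exposure, 6 h IL-6 stimulation, 37 °C; Benchmarks: IL-6-only high control; Also added: IL-6 stimulus at 33 ng/mL final.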
APP 5'UTR act: APP 5'UTR luciferase reporter activation; SH-SY5Y APP 5'UTR luciferase reporter, luminescence; zero percent = DMSO vehicle wells; activation, % at 2 µM; 190,000 tested, 1% active; AID 1276;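 active means activation above a set limit, based on mean plus 3 SD of controls, cut at about 140% in these data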
STAT3 blocker: STAT3 signaling inhibition. U3A cells, IL-6 STAT3-luciferase reporter, luminescence; host cell line lacks STAT1. inhibition, % at 5.5 µM. 190,000 tested, 0.89% active;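 active means inhibition above the mean inhibition across all screened compounds plus 3 SD, cut at about 44% in these data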;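 further: 0% = DMSO only wells and 100% = 100 µM nifuroxazide control wells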
NF-kB neuron act: raises NF-kB expression in human neuronal cells | fold change at 12.5 µM | 190,000 tested, 1.6% active | NF-kB reporter expression; stronger effect = higher value; in the data active means fold change above about 3.3
* marks the source's active call; other numbers are inactive results; . = no result shown. Compounds with a hit are over-represented: about 5.1% of the library has one in this group of screens.

SMILES	STAT1 act	STAT1 blocker	STAT3 act	APP 5'UTR act	STAT3 blocker	NF-kB neuron act
CN1CCN(CC(=O)N(C)c2nc(-c3ccccc3)cs2)CC1	134*	-36	111	106	-9	1.4
Cn1nnnc1SCC(=O)Nc1ccc2c(c1)OCO2	141*	-49	100	-2	4	1.9
COC(=O)CCn1nnc(-c2ccc(C(C)C)cc2)n1	57	48*	34	-77	84*	0.37
COc1ccc(Oc2c(C=O)c3ccccc3n2C)cc1	93	8	107	-3	-3	1.1
Cc1cccc(/C(N)=N/OC(=O)c2ccco2)c1	110	-11	82	163*	24	6.4*
O=C(N/N=C1\CCCc2ccccc21)c1ccccc1[N+](=O)[O-]	95	6	99	11	4	1.2
CC(C)(C)C(=O)COC(=O)c1ccccc1O	102	-2	101	9	2	1.1
O=C(Nc1cccc(Cl)c1)N1CCC(CO)(CCOc2ccccc2)CC1	95	4	104	3	0	1.4
CCC(=O)Nc1nc2cc(OC)ccc2s1	140*	-44	100	87	6	3.6*
COc1ccc2oc(=Nc3ccc(C(=O)O)cc3)c(C(=O)NCc3ccco3)cc2c1	98	1	101	16	6	1.2
CC(=O)Nc1ccccc1OCC(=O)c1ccc2c(c1)OCO2	135*	-38	105	123	0	1.4
O=C(NC12CC3CC(CC(C3)C1)C2)c1ccc(-c2ccc(Br)cc2)o1	144*	-48	104	117	-2	0.84
COc1ccc(-n2ncc3c(N4CCC(C(N)=O)CC4)ncnc32)cc1	132*	-35	121	102	-17	3.8*
Cc1ccc2nc3cc([N+](=O)[O-])cc([N+](=O)[O-])c3cc2c1	85	15	90	-63	14	5.3*
Cc1ccc(/C=C/C(=O)C2C(=O)c3ccccc3C2=O)cc1	69	34	54	57	60*	2.4
O=C(CN1CCOCC1)Nc1cccc(Cl)c1Cl	97	4	110	-4	-8	1.1
Cc1cc(C2=NNC(=NC3CC3)SC2)c(C)n1-c1ccccc1F	21	89*	14	-70	102*	0.18
O=[N+]([O-])c1cc(/C=N\O)ccc1Oc1ccc(F)cc1	107	-9	96	-23	15	1.3
COc1cc(NC(=O)C/C(C)=N/NC(=O)c2cccs2)c(OC)cc1Cl	139*	-41	117	171*	-17	1.3
CCn1ncc([N+](=O)[O-])c1C(=O)NC1CCCCC1	96	2	101	-7	3	1.3
Cc1c(Nc2cc(N3CCOCC3)c3nonc3c2[N+](=O)[O-])c(=O)n(-c2ccccc2)n1C	108	-12	102	-4	2	1.1
Cc1ccc(NC(=O)c2ccccc2-c2ccccc2C(=O)O)cc1	104	-2	97	-2	1	1.1
N#C/C(=C(/O)COC(=O)c1ccc(Cl)c(S(=O)(=O)N2CCOCC2)c1)c1nc2ccccc2[nH]1	95	5	98	11	4	0.8
O=C(COC(=O)/C=C/c1ccccc1[N+](=O)[O-])NCC1CCCO1 (configuration not stated)	91	8	102	8	1	0.93
CSc1ccc(CNc2ccccn2)cc1	129*	-32	100	41	0	2
SMILES	STAT1 act	STAT1 blocker	STAT3 act	APP 5'UTR act	STAT3 blocker	NF-kB neuron act
c1ccc(-c2nc(-c3ccco3)cs2)nc1	130*	-33	106	29	-2	0.71
N/C(=N\OC(=O)c1ccccc1Cl)c1cccnc1	140*	-47	107	109	-7	5.7*
Cc1ccc(CNC(=O)c2ccc([N+](=O)[O-])o2)cc1	95	6	86	5	22	3.5*
Nc1nc(SCc2ccc(Cl)cc2Cl)nc2nc3c(cc12)CCCC3	106	-7	104	4	-2	1.1
S=C(NCCSCc1ccc(Cl)cc1Cl)Nc1ccccc1	98	3	90	4	22	1
COc1cc(OC)cc(C(=O)N2CCN(Cc3ccccc3Br)CC2)c1	102	-4	112	-3	-9	0.93
COc1ccc2nc(N=Nc3ccc(N(C)C)cc3)sc2c1	53	53*	66	113	44*	1.5
O=C(NCC1OCCc2ccccc21)c1cc(COc2ccc(F)cc2Cl)on1 (configuration not stated)	97	1	94	-4	12	0.92
COC(=O)C1C(=O)c2c([nH]c(C(=O)OC3CCCC3)c2C)CC1C (configuration not stated)	144*	-57	108	109	-9	3.4*
COCCCN=C(c1ccco1)n1c(=S)nc(-c2ccco2)n(CCCOC)c1=S	109	-10	114	22	-14	1.3
CCCN1CCN(CCCNC(=O)CCNC(=O)Cn2ccc3ccccc3c2=O)CC1	98	2	102	-2	3	1.5
CC(=O)c1coc2c1cc(O)c1ccccc12	106	-7	85	30	16	1.3
Cc1ccc(NC(=O)Cn2nnc3ccccc32)cc1	126	-31	121	57	-23	0.94
Clc1ccc(-c2cc(CSc3ccccc3)on2)cc1	136*	-40	99	.	7	6.2*
CC(C)(C)c1ccc(NC(=O)Nc2ccc(OCC(=O)N3CCOCC3)cc2)cc1	134*	-38	95	117	12	5.3*
Cc1noc(C)c1CCC(=O)N1CCCC(CCC(=O)NCc2ccccc2F)C1 (configuration not stated)	97	3	98	0	8	1
Cc1ccccc1-c1nnc(-c2ccccc2C)o1	130*	-33	102	21	2	3.7*
COc1ccc(/C=C/C(=O)O)cc1S(=O)(=O)NC1CCS(=O)(=O)C1 (configuration not stated)	109	-11	102	5	-1	1
CCOC(=O)c1sc(=NC(=O)c2ccco2)n(C)c1C	129*	-33	143*	31	-48	2.1
CN(C)/C=C(\C=N\OCc1ccc(Cl)cc1Cl)C(=O)Nc1ccc(Cl)c(Cl)c1	108	-6	103	16	6	0.87
CC(NC(=S)NCCCN1CCOCC1)C12CC3CC(CC(C3)C1)C2 (configuration not stated)	98	1	110	28	-10	1.1
Cc1nn(-c2ccccc2)c2c1C(c1c(C)[nH]c(C#N)c1C)C(C#N)=C(N)O2 (configuration not stated)	100	0	134*	4	-37	1
CCOC(=O)N1CCC(NCc2c(C(=O)N(C)Cc3ccccc3)nc3ccccn23)CC1	100	-2	104	-19	2	1.1
COC(=O)C1C(=O)c2c([nH]c(C(=O)OC3CCCC3C)c2C)CC1C (configuration not stated)	138*	-40	120	157*	-24	3
Cn1c(Oc2ccc(F)cc2F)c(C=O)c2ccccc21	95	3	96	-8	10	0.95
CCc1ccc(C(=O)/C=C/c2cnn(C)c2C)s1	129*	-32	102	174*	2	11*
Brc1ccc(COc2ncnc3ccccc23)cc1	103	-4	98	-14	2	1.7
